For assay [1], the system named is Rattus norvegicus. The experiment in a line: Compound was tested for minimum alveolar concentration in rat at dose 60 mg/kg administered intraperitoneally. The format is functional. To be noted: route intraperitoneal. In outline: (§1)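 Rats were isoflurane-induced, intubated and ventilated, with femoral arterial and venous lines and normothermia. Baseline MAC was taken by tail clamp for 1 min, stepping isoflurane by 0.1% with 12–15 min equilibration. MAC was the midpoint between movement and no movement. The compound (60 mg/kg) was sonicated in 3 mL peanut oil and given ip. MAC was redetermined at 30 min and 1 h. Blood pressure was recorded; values are given as mean ± SEM.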

In assay [2] the test system is Rattus norvegicus. In words: Compound was tested for blood pressure in rat at dose 60 mg/kg administered intraperitoneally. To be noted: route intraperitoneal. In kind it is functional. In outline: as §1
Assay [3] deals with Mus musculus. The experiment in a line: Compound was tested for anticonvulsant activity against maximal electroshock at dose 100 mg/kg in time 0.5 hr in mice administered subcutaneously. In kind it is functional. To be noted: route subcutaneous. The method, boiled down: (§2)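 Run by the NINDS ADD program in mice, challenged with maximal electroshock or subcutaneous metrazol at 0.5 h and 4 h after dosing. Protection is scored per animal (e.g. […], 5 for scMet at 100 mg/kg).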
On the technique in general: Protection in the maximal electroshock model is a classic sign of anticonvulsant action.

The subject of assay [4] is Mus musculus. In words: Compound was tested for anticonvulsant activity against maximal electroshock at dose 100 mg/kg in time 4 hr in mice administered subcutaneously. The format is functional. The settings on record: route subcutaneous. The method, boiled down: as §2
Assay [5] deals with Mus musculus. The experiment in a line: Compound was tested for anticonvulsant activity against maximal electroshock at dose 300 mg/kg in time 0.5 hr in mice administered subcutaneously. The format is functional. To be noted: route subcutaneous. In outline: as §2
The subject of assay [6] is Mus musculus. The experiment in a line: Compound was tested for anticonvulsant activity against maximal electroshock at dose 300 mg/kg in time 4 hr in mice administered subcutaneously. In kind it is functional. To be noted: route subcutaneous. In outline:
as §2

The test system of assay [7] is Mus musculus. The experiment in a line: Compound was tested for anticonvulsant activity against maximal electroshock at dose 30 mg/kg in time 0.5 hr in mice administered subcutaneously. The format is functional. The settings on record: route subcutaneous. In outline: as §2
The subject of assay [8] is Mus musculus. The experiment in a line: Compound was tested for anticonvulsant activity against maximal electroshock at dose 30 mg/kg in time 4 hr in mice administered subcutaneously. The format is functional. To be noted: route subcutaneous. In outline:
as §2

For assay [9], the system named is Mus musculus. In words: Compound was tested for anticonvulsant activity against subcutaneous metrazole at dose 100 mg/kg in time 0.5 hr in mice administered subcutaneously. The format is functional. The method, boiled down: as §2
The test system of assay [10] is Mus musculus. In words: Compound was tested for anticonvulsant activity against subcutaneous metrazole at dose 300 mg/kg in time 0.5 hr in mice administered subcutaneously. The format is functional. In outline: as §2
Assay [11] has as its system Mus musculus. In words: Compound was tested for anticonvulsant activity against subcutaneous metrazole at dose 300 mg/kg in time 4 hr in mice administered subcutaneously. The format is functional. In outline: as §2
In assay [12] the test system is Mus musculus. In words: Compound was tested for anticonvulsant activity against subcutaneous metrazole at dose 30 mg/kg in time 0.5 hr in mice administered subcutaneously. The format is functional. In outline:
as §2

Assay [13] relates to Mus musculus. In words: Compound was tested for anticonvulsant activity against subcutaneous metrazole at dose 30 mg/kg in time 4 hr in mice administered subcutaneously. The format is functional. The method, boiled down:
as §2

Assay [14] has as its system Mus musculus. In words: Compound was tested for anticonvulsant activity using rotarod method at dose 100 mg/kg in time 0.5 hr in mice administered subcutaneously. The format is functional. The settings on record: route subcutaneous. The method, boiled down: (§3)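 NINDS ADD rotarod neurotoxicity screen in mice at 0.5 h and 4 h post-dose. The score is inability to grasp the rotating rod; loss of righting reflex after falling was also noted.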
(In general: Falling from the rotarod earlier than controls is read as motor impairment.)

In assay [15] the test system is Mus musculus. The experiment in a line: Compound was tested for anticonvulsant activity using rotarod method at dose 100 mg/kg in time 4 hr in mice administered subcutaneously. The format is functional. To be noted: route subcutaneous. In outline: as §3
For assay [16], the system named is Mus musculus. In words: Compound was tested for anticonvulsant activity using rotarod method at dose 300 mg/kg in time 0.5 hr in mice administered subcutaneously. In kind it is functional. To be noted: route subcutaneous. The method, boiled down: as §3
Assay [17] concerns Mus musculus. The experiment in a line: Compound was tested for anticonvulsant activity using rotarod method at dose 300 mg/kg in time 4 hr in mice administered subcutaneously. In kind it is functional. To be noted: route subcutaneous. The method, boiled down: as §3
For assay [18], the target named is Protein kinase C (PKC) (Homo sapiens) (UniProt O94806+P41743+P17252+P05129+Q05655+P05771+Q05513+Q02156+P24723+Q15139+Q04759). In words: Inhibition of protein kinase C at 100 uM; NE=no effect. In kind it is protein assay.
In assay [19] the target is Gamma-aminobutyric acid receptor subunit gamma-1 (Rattus norvegicus) (UniProt P23574). In words: Enhanced 10 uM GABA-A receptor currents in rat hippocampal neurons; NE=no effect. To be noted: Hippocampus. The format is functional, tissue-based. The method, boiled down:
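Peak current is expressed as percent of the GABA-alone control. Concentration–response was fitted to a four-parameter logistic; values are given as mean ± SEM.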

Assay [20] deals with HEK293. The experiment in a line: Inhibition of rat TASK-1 and TASK-3-leak K+ channels expressed in HEK293 cells at 100 uM; NE denotes no effects. The format is functional, cell-based.
For assay [21], the species on record is Rattus norvegicus. In words: Compound was tested for anticonvulsant activity against maximal electroshock in rat. The format is functional. The method, boiled down:
(§4)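 NINDS ADD Phase II quantification with oral dosing. […] Therapeutic index is rotarod TD50 divided by the MES or scMET ED50.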

In assay [22] the test system is Rattus norvegicus. In words: Compound was tested for anticonvulsant activity against subcutaneous metrazole in rat. The format is functional. To be noted: sc. In outline:
as §4

Assay [23] is filed under the species Rattus norvegicus. The experiment in a line: Compound was tested for anticonvulsant activity using rotarod method in rat. In kind it is functional. The method, boiled down:
as §4

Assay [24] is filed under the species Rattus norvegicus. In words: Compound was tested for anticonvulsant activity by measuring the therapeutic index by maximal electroshock in rat. The format is functional. The method, boiled down:
as §4

Assay [25] relates to Rattus norvegicus. The experiment in a line: Compound was tested for anticonvulsant activity by measuring the therapeutic index by subcutaneous metrazole in rat. In kind it is functional. The method, boiled down:
as §4

For assay [26], the system named is Rattus norvegicus. The experiment in a line: Compound was tested for isoflurane minimum alveolar concentration in rat at dose 60 mg/kg administered intraperitoneally. The format is functional. The settings on record: route intraperitoneal. In outline:
as §1

The subject of assay [27] is HEK293. The experiment in a line: Effect on HEK293 cells co-expressing voltage-gated Na+ channel rNav 1.3 and beta-3 at 10 uM; NE=No effect. The format is functional, cell-based. In outline: (§5)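 rNaV1.3 coexpressed with β3 in HEK293 cells (and Xenopus oocytes), exposed to 10 µM or 100 µM and assessed for Na+ channel block.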
Assay [28] relates to HEK293. The experiment in a line: Effect on HEK293 cells co-expressing voltage-gated Na+ channel rNav 1.3 and beta-3 at 100 uM; NE=No effect. The format is functional, cell-based. In outline:
as §5

For assay [29], the system named is Mus musculus. The experiment in a line: Compound was tested for anticonvulsant activity against subcutaneous metrazole at dose 100 mg/kg in time 4 hr in mice administered subcutaneously. In kind it is functional. The method, boiled down: as §2
Assay [30] concerns the target T1, Sodium channel protein type 4 subunit alpha (Homo sapiens, UniProt P35499). The experiment in a line: Inhibition of sodium channels through phasic blockade. In kind it is functional.
For assay [31], the target named is T1, Sodium channel protein type 4 subunit alpha. The experiment in a line: Inhibition of sodium channels through tonic blockade. The format is functional.

The results in this text go back to ChEMBL document CHEMBL1145795, “Design, synthesis, and evaluation of analogues of 3,3,3-trifluoro-2-hydroxy-2-phenyl-propionamide as orally available general anesthetics” (J Med Chem, 2003).

The structures appear in SMILES notation. pIC50: −log10 of the molar value. The source made the active and inactive calls. No cut-off for these calls is given here.

T1 sequence (P35499 whole entry): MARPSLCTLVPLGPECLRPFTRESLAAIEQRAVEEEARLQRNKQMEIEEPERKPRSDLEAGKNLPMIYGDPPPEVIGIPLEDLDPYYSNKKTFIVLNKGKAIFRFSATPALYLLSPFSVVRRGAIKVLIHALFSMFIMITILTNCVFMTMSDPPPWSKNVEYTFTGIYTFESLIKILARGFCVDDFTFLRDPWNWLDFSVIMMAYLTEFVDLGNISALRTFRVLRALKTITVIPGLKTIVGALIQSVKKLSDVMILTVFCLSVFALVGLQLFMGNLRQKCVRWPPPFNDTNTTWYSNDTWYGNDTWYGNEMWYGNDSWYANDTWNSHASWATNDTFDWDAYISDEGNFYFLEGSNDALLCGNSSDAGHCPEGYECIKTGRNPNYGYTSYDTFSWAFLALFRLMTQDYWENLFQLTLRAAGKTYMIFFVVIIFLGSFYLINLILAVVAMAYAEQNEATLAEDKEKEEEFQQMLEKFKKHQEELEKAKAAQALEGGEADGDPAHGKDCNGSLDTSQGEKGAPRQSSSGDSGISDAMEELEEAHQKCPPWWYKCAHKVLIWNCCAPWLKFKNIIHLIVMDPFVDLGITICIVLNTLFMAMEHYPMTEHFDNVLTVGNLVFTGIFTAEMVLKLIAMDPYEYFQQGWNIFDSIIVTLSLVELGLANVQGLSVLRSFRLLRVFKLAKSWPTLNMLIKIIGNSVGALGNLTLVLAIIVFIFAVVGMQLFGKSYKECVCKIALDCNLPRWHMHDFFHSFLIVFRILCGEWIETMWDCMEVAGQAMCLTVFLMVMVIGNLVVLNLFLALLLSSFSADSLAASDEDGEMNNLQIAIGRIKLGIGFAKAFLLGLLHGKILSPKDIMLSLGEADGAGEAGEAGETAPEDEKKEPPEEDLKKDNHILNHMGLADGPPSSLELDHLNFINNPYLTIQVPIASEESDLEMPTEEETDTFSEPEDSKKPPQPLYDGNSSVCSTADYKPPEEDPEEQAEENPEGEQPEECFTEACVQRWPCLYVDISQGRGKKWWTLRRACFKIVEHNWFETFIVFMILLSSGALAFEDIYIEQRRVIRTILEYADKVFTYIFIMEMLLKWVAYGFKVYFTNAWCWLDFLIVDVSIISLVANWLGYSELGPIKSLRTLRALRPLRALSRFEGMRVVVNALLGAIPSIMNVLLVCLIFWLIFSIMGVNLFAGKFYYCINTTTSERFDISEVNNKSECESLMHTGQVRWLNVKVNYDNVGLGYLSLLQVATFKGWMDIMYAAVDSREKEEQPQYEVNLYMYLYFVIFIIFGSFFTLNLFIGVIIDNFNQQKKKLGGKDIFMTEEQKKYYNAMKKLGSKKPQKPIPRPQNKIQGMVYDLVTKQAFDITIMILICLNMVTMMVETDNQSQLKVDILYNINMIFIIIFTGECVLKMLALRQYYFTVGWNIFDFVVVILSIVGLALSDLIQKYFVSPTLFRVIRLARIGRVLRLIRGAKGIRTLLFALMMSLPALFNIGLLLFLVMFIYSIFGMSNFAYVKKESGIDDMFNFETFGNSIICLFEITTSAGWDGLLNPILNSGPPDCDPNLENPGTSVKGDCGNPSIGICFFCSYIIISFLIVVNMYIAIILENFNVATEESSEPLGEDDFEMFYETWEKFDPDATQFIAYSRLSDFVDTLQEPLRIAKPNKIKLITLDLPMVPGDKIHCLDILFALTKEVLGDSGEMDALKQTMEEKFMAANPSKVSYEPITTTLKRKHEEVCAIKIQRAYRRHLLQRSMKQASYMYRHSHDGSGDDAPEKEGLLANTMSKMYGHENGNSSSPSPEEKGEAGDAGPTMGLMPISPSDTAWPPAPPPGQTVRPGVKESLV
Gamma-aminobutyric acid receptor subunit gamma-1 (Rattus norvegicus), sequence (P23574 whole entry): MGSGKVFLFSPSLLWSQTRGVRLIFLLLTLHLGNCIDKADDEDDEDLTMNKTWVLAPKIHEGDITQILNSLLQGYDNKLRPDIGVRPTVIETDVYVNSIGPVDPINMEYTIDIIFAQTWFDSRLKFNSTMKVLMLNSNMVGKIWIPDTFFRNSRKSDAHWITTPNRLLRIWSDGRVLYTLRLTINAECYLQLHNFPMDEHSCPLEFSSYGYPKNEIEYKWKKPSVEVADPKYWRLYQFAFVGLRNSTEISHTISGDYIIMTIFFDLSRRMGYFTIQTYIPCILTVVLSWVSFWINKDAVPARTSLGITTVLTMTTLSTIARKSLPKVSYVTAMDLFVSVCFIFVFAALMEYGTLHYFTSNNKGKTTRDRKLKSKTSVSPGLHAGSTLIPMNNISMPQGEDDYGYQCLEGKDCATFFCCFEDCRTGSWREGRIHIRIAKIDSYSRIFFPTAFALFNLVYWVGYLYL

For the compound `O=C(O)C(O)(c1ccccc1)C(F)(F)F` (stereo not given), the MAC reduction in the assay on Rattus norvegicus [1] is reported as -9.1%. This compound had a Mean blood pressure with Rattus norvegicus [2] of 116 mmHg.

In the case of `CC(O)(C(N)=O)c1ccccc1` (stereo not given) [ATROLACTAMIDE], the MAC reduction with Rattus norvegicus [1] stood at 0%. The same compound showed a Mean blood pressure in the assay on Rattus norvegicus [2] of 127 mmHg.

As to `NC(=O)C(O)(c1ccccc1)C(F)(F)F` (stereo not given), the Protection was 3 in the assay with Mus musculus [3]; 3 in the assay with Mus musculus [4]; 1 with Mus musculus [5]; 1 with Mus musculus [6]; 0 in the assay on Mus musculus [7]; 0 with Mus musculus [8]. Besides, the Protection in the assay on Mus musculus [9] is 5; in the assay on Mus musculus [10], 1; with Mus musculus [11] it was 1; in the assay with Mus musculus [12] it was 0; in the assay with Mus musculus [13], 0; in the assay on Mus musculus [14], 4. In addition, the Protection came out at 2 with Mus musculus [15], 4 in the assay on Mus musculus [16], 2 with Mus musculus [17] and 0 in the assay on Mus musculus [29]. The result (in [18]; in assay [19]; with HEK293 [20]; in the assay with HEK293 [27]; in the assay with HEK293 [27] (Xenopus sp.); with HEK293 [28]) was inactive. The outcome in the assay with HEK293 [28] (Xenopus sp.) was inactive. The ED50 (commonly the dose at which the effect has come halfway, by size or by number of responders) in the assay listed under Rattus norvegicus [21] is 9.9 mg/kg; with Rattus norvegicus [22], 39 mg/kg; in the assay listed under Rattus norvegicus [23], 100 mg/kg. In addition, the MAC reduction in the assay with Rattus norvegicus [1] is -34%. The values for the T.I. in the assay filed under Rattus norvegicus [24] and in the assay on Rattus norvegicus [25] were 10 and 2.6, respectively. The Mean blood pressure in the assay on Rattus norvegicus [2] was 119 mmHg. In the assay with Rattus norvegicus [26], the Volume reduction was found to be 34%.

As for `NC(=O)C(OCc1ccccc1)(c1ccccc1)C(F)(F)F` (stereo not given), in the assay with Rattus norvegicus [1], the MAC reduction was -4.4%. In the assay with Rattus norvegicus [2], the Mean blood pressure was found to be 121 mmHg.

For `O=C1NC(=O)C(c2ccccc2)(c2ccccc2)N1` [PHENYTOIN], the ED50 in the assay filed under Rattus norvegicus [21] is 9.5 mg/kg; with Rattus norvegicus [22] it was greater than 300 mg/kg; in the assay filed under Rattus norvegicus [23], 66 mg/kg. Further, the T.I. in the assay listed under Rattus norvegicus [24] is reported as 6.9.

On to `NC(=O)C(O)(c1ccccc1)C(F)(F)Cl` (stereo not given), for which, in the assay on Rattus norvegicus [1], the MAC reduction was -43%. In the assay on Rattus norvegicus [2], this compound yielded a Mean blood pressure of 81 mmHg.

Turning to `CN1C(=O)C(O)(C(F)(F)F)c2ccccc21` (stereo not given), in the assay with Rattus norvegicus [1], the MAC reduction is recorded as -4.4%. Also, the Mean blood pressure in the assay with Rattus norvegicus [2] is 112 mmHg.

For `O=C1Nc2ccccc2C1(O)C(F)(F)F` (stereo not given), in the assay with Rattus norvegicus [1], the MAC reduction is given as -4.3%. In the assay on Rattus norvegicus [2], this compound gave a Mean blood pressure of 113 mmHg.

Regarding `CNC1(c2ccccc2Cl)CCCCC1=O` (stereo not given) [KETAMINE], the figures for the pIC50 in assay [30] and in assay [31] were 2.64 and 3.10, respectively.

In the case of `NC(=O)C(O)(Cc1ccccc1)C(F)(F)F` (stereo not given), in the assay with Rattus norvegicus [1], the MAC reduction was 0%. In the assay on Rattus norvegicus [2], this compound registered a Mean blood pressure of 111 mmHg.

Consider `NCC(O)(c1ccccc1)C(F)(F)F` (stereo not given), for which the MAC reduction in the assay on Rattus norvegicus [1] is given as -6.5%. Moreover, in the assay on Rattus norvegicus [2], the Mean blood pressure was determined as 116 mmHg.

For the compound `NC(=O)C(O)(CC(F)(F)F)c1ccccc1` (stereo not given), the MAC reduction with Rattus norvegicus [1] is -11%. Moreover, in the assay with Rattus norvegicus [2], the Mean blood pressure turned out to be 107 mmHg.
